From PMC3548047 (Nature, 2013)
Where a SMILES comes first, the peptide text is derived from it. The star is where a group is joined. Myristoyl = CCCCCCCCCCCCCC(=O)*

How the values were obtained:
[1] = target: T1, PKMζ (Rattus norvegicus, UniProt P09217); assay: LANCE TR-FRET in vitro kinase assay, purified PKMζ; format: biochemical
T1 sequence (P09217 1-409 isoform P09217-2): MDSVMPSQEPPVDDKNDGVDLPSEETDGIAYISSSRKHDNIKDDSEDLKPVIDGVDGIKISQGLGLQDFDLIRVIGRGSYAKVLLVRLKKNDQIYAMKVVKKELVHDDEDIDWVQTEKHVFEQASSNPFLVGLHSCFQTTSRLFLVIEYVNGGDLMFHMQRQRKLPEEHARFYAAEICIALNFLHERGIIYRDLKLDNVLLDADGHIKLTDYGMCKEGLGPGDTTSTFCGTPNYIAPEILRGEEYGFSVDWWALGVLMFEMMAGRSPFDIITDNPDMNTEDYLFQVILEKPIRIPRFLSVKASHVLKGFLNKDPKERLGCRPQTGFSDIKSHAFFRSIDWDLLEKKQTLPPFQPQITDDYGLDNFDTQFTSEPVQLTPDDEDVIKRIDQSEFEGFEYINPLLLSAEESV

[2] = target: T2, PKCι (Rattus norvegicus, UniProt F1M7Y5); assay: LANCE TR-FRET in vitro kinase assay, purified PKCι; format: biochemical
T2 sequence (F1M7Y5 1-596): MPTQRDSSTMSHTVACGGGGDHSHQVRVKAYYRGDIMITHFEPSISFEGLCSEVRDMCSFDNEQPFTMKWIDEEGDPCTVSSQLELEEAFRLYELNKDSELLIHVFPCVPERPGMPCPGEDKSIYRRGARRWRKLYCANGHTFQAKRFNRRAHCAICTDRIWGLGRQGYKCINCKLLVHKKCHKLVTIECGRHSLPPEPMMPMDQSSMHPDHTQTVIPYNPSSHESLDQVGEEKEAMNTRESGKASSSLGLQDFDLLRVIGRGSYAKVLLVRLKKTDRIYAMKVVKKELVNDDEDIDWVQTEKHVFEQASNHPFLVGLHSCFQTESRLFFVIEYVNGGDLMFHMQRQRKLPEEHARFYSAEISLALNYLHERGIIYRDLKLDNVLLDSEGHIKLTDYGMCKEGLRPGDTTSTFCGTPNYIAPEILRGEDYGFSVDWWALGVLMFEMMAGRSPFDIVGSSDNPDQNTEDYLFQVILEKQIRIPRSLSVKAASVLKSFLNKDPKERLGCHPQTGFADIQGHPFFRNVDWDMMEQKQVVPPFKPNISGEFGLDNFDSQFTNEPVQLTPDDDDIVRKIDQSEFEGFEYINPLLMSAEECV

[3] = target: T3, PKCζ (Rattus norvegicus, UniProt P09217); assay: LANCE TR-FRET in vitro kinase assay, purified PKCζ; format: biochemical
T3 sequence (P09217 1-592): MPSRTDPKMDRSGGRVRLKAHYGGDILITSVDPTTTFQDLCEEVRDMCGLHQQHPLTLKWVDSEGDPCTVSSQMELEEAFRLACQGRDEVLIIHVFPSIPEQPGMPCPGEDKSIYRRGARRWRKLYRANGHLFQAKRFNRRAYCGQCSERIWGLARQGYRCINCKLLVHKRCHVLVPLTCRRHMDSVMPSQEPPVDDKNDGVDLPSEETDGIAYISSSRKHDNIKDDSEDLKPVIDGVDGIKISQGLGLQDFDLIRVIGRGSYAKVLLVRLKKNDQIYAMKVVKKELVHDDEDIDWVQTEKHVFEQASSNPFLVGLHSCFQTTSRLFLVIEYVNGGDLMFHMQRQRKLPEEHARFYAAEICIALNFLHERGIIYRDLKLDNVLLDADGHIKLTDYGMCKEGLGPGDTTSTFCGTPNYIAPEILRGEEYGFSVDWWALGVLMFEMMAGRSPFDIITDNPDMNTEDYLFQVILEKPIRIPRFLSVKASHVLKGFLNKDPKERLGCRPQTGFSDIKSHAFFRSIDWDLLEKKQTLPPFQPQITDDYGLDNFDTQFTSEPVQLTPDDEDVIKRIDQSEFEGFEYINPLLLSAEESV

[4] = system: Prkcz−/− mice (cocaine reward memory); format: in vivo; conditions: ZIP 10 nmol/µl, 1 µl per side into NAc
In short: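 Two-chamber CPP with 20-min conditioning sessions; saline or cocaine 10 mg/kg i.p., counterbalanced. Bilateral cannulae placed in the NAc (1.40 mm anterior, ±1.0 mm lateral, −3.8 mm ventral) under ketamine/xylazine, with one week of recovery. ZIP at 10 mM in 0.9% saline, or saline, via injectors 0.7 mm past the guides, left 1 min. Index: cocaine-side time on test minus preconditioning time. Mice with placements outside the NAc (Nissl) and Grubbs outliers excluded.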

[5] = system: object location memory in rats; conditions: ZIP bilaterally into the hippocampus; cited from earlier work
[6] = system: cocaine reward memory in rats; conditions: ZIP injection into the NAc; cited from earlier work
[7] = system: fear memory in rats; conditions: ZIP administration into the amygdala; cited from earlier work
[8] = system: Prkcz−/− mice (drug reward memory); assay: Cocaine conditioned place preference, non-cannulated Prkcz−/− mice; format: in vivo; conditions: cocaine 10 mg/kg i.p.; male mice; t=0.153, P=0.88

| SMILES | Ki [1] [µM] | inhibition of PKMζ, PKCι and PKCζ compared (Ki), in words ([1]; in vitro kinase assay, PKMζ) | Ki [2] [µM] | Ki [3] [µM] | other results |
| --- | --- | --- | --- | --- | --- |
| COc1ccc2c(c[n+](C)c3c4cc5c(cc4ccc23)OCO5)c1OC [Chelerythrine, chelerythrine] | 76 | – | – | – | inhibition of PKMζ with DTT, in words ([1]; 1 mM DTT included): lost all inhibitory activity; appearance in the presence of DTT ([1]; 1 mM DTT present): changed color; inhibition of PKMζ without DTT, in words ([1]; assayed without dithiothreitol (DTT)): weak inhibitor of PKMζ |
| CCCCCCCCCCCCCC(=O)N[C@@H](CCCNC(=N)N)C(=O)N[C@@H](CC(C)C)C(=O)N[C@@H](Cc1ccc(O)cc1)C(=O)N[C@@H](CCCNC(=N)N)C(=O)N[C@@H](CCCCN)C(=O)N[C@@H](CCCNC(=N)N)C(=O)N[C@H](C(=O)N[C@@H](Cc1c[nH]c2ccccc12)C(=O)N[C@@H](CCCNC(=N)N)C(=O)N[C@@H](CO)C(=O)N[C@@H](C)C(=O)NCC(=O)N[C@@H](CCCNC(=N)N)C(=O)O)[C@@H](C)CC [Scrambled ZIP] (Myristoyl-RLYRKRIWRSAGR-OH; N-terminus and C-terminus assumed) | 15.4 | inhibited PKMζ, PKCι and PKCζ with similar Ki values | 4.92 | 5.51 | – |
| CCCCCCCCCCCCCC(=O)N[C@@H](CO)C(=O)N[C@H](C(=O)N[C@@H](Cc1ccc(O)cc1)C(=O)N[C@@H](CCCNC(=N)N)C(=O)N[C@@H](CCCNC(=N)N)C(=O)NCC(=O)N[C@@H](C)C(=O)N[C@@H](CCCNC(=N)N)C(=O)N[C@@H](CCCNC(=N)N)C(=O)N[C@@H](Cc1c[nH]c2ccccc12)C(=O)N[C@@H](CCCNC(=N)N)C(=O)N[C@@H](CCCCN)C(=O)N[C@@H](CC(C)C)C(=O)O)[C@@H](C)CC [ZIP, myristoylated zeta inhibitory peptide] (Myristoyl-SIYRRGARRWRKL-OH; C-terminus assumed) | 2.11 | inhibited PKMζ, PKCι and PKCζ with similar Ki values | 1.43 | 1.7 | t statistic for ZIP versus saline, cocaine CPP [4]: 2.258; object location memory performance, in words [5]: impaired; difference in Ki values between ZIP and scrambled ZIP ([1]; PKMζ, in vitro kinase assay): 7.3 -fold; cocaine reward memory, in words [6]: can erase cocaine reward memory; performance in cued fear conditioning, in words [7]: impaired |
| COC(=O)[C@H]1[C@@H](OC(=O)c2ccccc2)C[C@@H]2CC[C@H]1N2C [cocaine] | – | – | – | – | cocaine CPP index, Prkcz−/− versus wild-type, in words [8]: no genotype difference in the cocaine CPP index |
